Laboratory results published in ChEMBL document CHEMBL1154414, “In vitro and in vivo activities of T-705 against arenavirus and bunyavirus infections” (Antimicrob Agents Chemother, 2007).
The source made the active and inactive calls. No cut-off for these calls is given here.

Key:
[1] = system: Pichinde virus; experiment: Antiviral activity against Pichinde virus An 4763 infected Syrian golden hamster assessed as mean serum ALT levels at 20 mg/kg, po twice daily for 7 days administered 72 hrs post viral-challenge measured on day 7 of viral infection; assay type: functional
How it was run: (§1)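 Hamsters were challenged intraperitoneally (bilateral, 65 PFU) and given twice-daily oral gavage doses (0.4% CMC vehicle). Five per group were sacrificed on day 7 and serum was collected. Serum ALT activity was measured by kinetic assay. Three sham-infected animals set the baselines.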

[2] = system: Punta Toro virus; experiment: Antiviral activity against 500 PFU Punta Toro virus Adames infected C57BL/6 mouse assessed as mean serum ALT levels at 30 mg/kg, po twice daily administered 24 hrs post viral challenge measured on day 3 of viral infection; assay type: functional
How it was run: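 C57BL/6 mice received subcutaneous PTV, then oral gavage twice daily for 5–7 days. T-705 was given in 0.4% CMC and ribavirin in saline. Five mice per group (10 placebo) were killed on day 3 or 4, and serum was collected. ALT activity was measured by kinetic assay. Three sham-infected mice set baselines.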

[3] = system: Punta Toro virus; experiment: Antiviral activity against 5000 PFU Punta Toro virus Adames infected C57BL/6 mouse assessed as animals with detectable virus level in serum at 30 mg/kg, po twice daily administered 24 hrs post viral challenge measured on day 3 of viral infection; assay type: functional
How it was run: (§2)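 Mice were infected subcutaneously with PTV and dosed by oral gavage twice daily; 5 per group (10 placebo) were killed on day 3 or 4. Liver homogenate or serum was serially diluted onto triplicate LLC-MK2 monolayers, and CPE was read 6–8 days later. 50% endpoints gave log10 CCID50 per 0.1 g liver or 0.1 ml serum. Detection range was 2.8–9.5; undetectable samples were assigned <2.8.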

[4] = system: Punta Toro virus; experiment: Antiviral activity against 5000 PFU Punta Toro virus Adames infected C57BL/6 mouse assessed as mean day of death at 10 mg/kg, po twice daily for 5 days administered 24 hrs post viral challenge; assay type: functional
How it was run: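 PTV was inoculated subcutaneously into mice in groups of 15 (25–30 placebo). Dosing was by oral gavage twice daily for 5–7 days, with T-705 suspended in 0.4% CMC and ribavirin in saline. Remaining animals were observed 21–28 days for survival and day of death. Test doses had first been checked for tolerance in uninfected animals.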

[5] = system: Punta Toro virus; experiment: Antiviral activity against 50 PFU Punta Toro virus Adames infected C57BL/6 mouse assessed as mean viral titer per 0.1 mL of serum at 10 mg/kg, po twice daily administered 24 hrs post viral challenge measured on day 3 of viral infection; assay type: functional
How it was run: (§3)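 Mice were infected subcutaneously with PTV and dosed by oral gavage twice daily with drug in 0.4% CMC. Five per group (10 placebo) were sacrificed on day 3 or 4. Serially diluted liver homogenate or serum went into triplicate LLC-MK2 wells, and CPE 50% endpoints were read at 6–8 days. The range was 2.8–9.5 log10 CCID50/0.1 g or 0.1 ml, with undetectable samples set to 2.8 and saturated samples to 9.5.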

[6] = system: Punta Toro virus; experiment: Antiviral activity against 500 PFU Punta Toro virus Adames infected C57BL/6 mouse assessed as mean viral titer per 0.1 mL of serum at 10 mg/kg, po twice daily administered 24 hrs post viral challenge measured on day 3 of viral infection; assay type: functional; how it was run: as §2
[7] = system: Pichinde virus; experiment: Antiviral activity against Pichinde virus An 4763 infected Syrian golden hamster assessed as mean serum ALT levels at 50 mg/kg, po twice daily for 7 days administered 72 hrs post viral-challenge measured on day 7 of viral infection measured on day 7 of viral infection; assay type: functional; how it was run: as §1
[8] = system: Pichinde virus; experiment: Antiviral activity against Pichinde virus An 4763 infected Syrian golden hamster assessed as mean day of death at 20 mg/kg, po twice daily for 7 days administered 24 hrs post viral-challenge; assay type: functional
How it was run: (§4)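 Groups of 15 hamsters (placebo 25-30) were challenged intraperitoneally (bilateral, 65 PFU) and dosed twice daily by oral gavage in 0.4% CMC for 5 to 7 days.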

[9] = system: Punta Toro virus; experiment: Antiviral activity against 500 PFU Punta Toro virus Adames infected C57BL/6 mouse assessed as animals with detectable virus level in liver at 10 mg/kg, po twice daily administered 24 hrs post viral challenge measured on day 3 of viral infection; assay type: functional
How it was run: (§5)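 T-705 was suspended in 0.4% carboxymethylcellulose and given by oral gavage twice daily. Mice were infected subcutaneously with PTV. Five mice per group (10 placebo) were sacrificed on day 3 or 4. Liver homogenate or serum was serially diluted onto triplicate LLC-MK2 monolayers, and CPE was read at 6–8 days. The detection limit was 2.8 log10 CCID50 per 0.1 g liver or 0.1 ml serum.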

[10] = system: Pichinde virus; experiment: Antiviral activity against Pichinde virus An 4763 infected Syrian golden hamster assessed as mean serum ALT levels at 40 mg/kg, po twice daily for 7 days administered 4 hrs before viral-challenge measured on day 7 of viral infection; assay type: functional; how it was run: as §1
[11] = system: Pichinde virus; experiment: Antiviral activity against Pichinde virus An 4763 infected Syrian golden hamster assessed as animals with detectable virus level in serum at 20 mg/kg, po twice daily for 7 days administered 72 hrs post viral-challenge measured on day 7 of viral infection; assay type: functional
How it was run: (§6)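 Hamsters (groups of 15, placebo 25-30) were dosed orally by gavage twice daily (drug suspended in 0.4% CMC) after bilateral intraperitoneal challenge with 65 PFU. Five per group were killed on day 7. Liver homogenate or serum was serially diluted onto triplicate B-SC-1 wells, CPE was read at 6-8 days, and the 50% endpoint was taken. Range was 2.8-9.5 log10 CCID50/0.1 g or 0.1 ml, with undetectable assigned <2.8.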

[12] = system: Pichinde virus; experiment: Antiviral activity against Pichinde virus An 4763 infected Syrian golden hamster assessed as mean viral titer per 0.1 g of liver at 20 mg/kg, po twice daily for 7 days administered 72 hrs post viral-challenge measured on day 7 of viral infection; assay type: functional; how it was run: as §6
[13] = system: Punta Toro virus; experiment: Antiviral activity against 50 PFU Punta Toro virus Adames infected C57BL/6 mouse assessed as animals with detectable virus level in serum at 10 mg/kg, po twice daily administered 24 hrs post viral challenge measured on day 3 of viral infection; assay type: functional; how it was run: as §5
[14] = system: Pichinde virus; experiment: Antiviral activity against Pichinde virus An 4763 infected Syrian golden hamster assessed as mean day of death at 20 mg/kg, po twice daily for 7 days administered 72 hrs post viral-challenge measured on day 7 of viral infection; assay type: functional; how it was run: as §4
[15] = system: Punta Toro virus; experiment: Antiviral activity against 500 PFU Punta Toro virus Adames infected C57BL/6 mouse assessed as animals with detectable virus level in serum at 10 mg/kg, po twice daily administered 24 hrs post viral challenge measured on day 3 of viral infection; assay type: functional; how it was run: as §5
[16] = system: Pichinde virus; experiment: Antiviral activity against Pichinde virus An 4763 infected Syrian golden hamster assessed as inhibition of liver damage at 40 mg/kg, po twice daily for 7 days administered 4 hrs before viral-challenge measured on day 7 of viral infection; assay type: functional, organism-based; parameters: dose 40 mg/kg
How it was run: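 Hamsters were challenged intraperitoneally (bilateral, 65 PFU) and dosed twice daily by oral gavage in 0.4% CMC. On day 7, five animals per group were sacrificed. Livers were scored 0-4 for hepatic icterus (0 normal, 4 maximal yellow coloration), and serum ALT was measured by kinetic assay.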

[17] = system: Punta Toro virus; experiment: Antiviral activity against 50 PFU Punta Toro virus Adames infected C57BL/6 mouse assessed as mean viral titer per 0.1 g of liver at 10 mg/kg, po twice daily administered 24 hrs post viral challenge measured on day 3 of viral infection; assay type: functional; how it was run: as §3
[18] = system: Punta Toro virus; experiment: Antiviral activity against 50 PFU Punta Toro virus Adames infected C57BL/6 mouse assessed as survival at 30 mg/kg, po twice daily for 5 days administered 24 hrs post viral challenge; assay type: functional, organism-based; parameters: dose 30 mg/kg
How it was run: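 Groups of 15 mice (25–30 placebo) were inoculated subcutaneously with PTV. Drug in 0.4% carboxymethylcellulose was given by oral gavage twice daily.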

SMILES | Activity [1] [IU/L] | Activity [2] [IU/L] | Activity [3] [%] | Activity [4] [days] | log10CCID50 [5] | log10CCID50 [6] | Activity [7] [IU/L] | Activity [8] [days] | Activity [9] [%] | Activity [10] [IU/L] | Activity [11] [%] | log10CCID50 [12] | Activity [13] [%] | Activity [14] [days] | Activity [15] [%] | Activity [16] | log10CCID50 [17] | Activity [18]
NC(=O)c1nc(F)cnc1O [FAVIPIRAVIR] | 1890 | 900 | 80 | 4.4 | 6.9 | 7.1 | 411 | 9.5 | 0 | 30 | 100 | >8.6 | 100 | 8.1 | 100 | Active | <2.8 | Active
NC(=O)c1ncn([C@@H]2O[C@H](CO)[C@@H](O)[C@H]2O)n1 [RIBAVIRIN] | 67 | 450 | 60 | 4 | <4.9 | 6.7 | 15 | 18 | 20 | 30 | 100 | 6.8 | 60 | 18.3 | 100 | Active | <3.3 | Active
